The values below come from ChEMBL document CHEMBL1154689, “Coordination chemistry based approach to lipophilic inhibitors of 1-deoxy-D-xylulose-5-phosphate reductoisomerase” (J Med Chem, 2009).

Broadly, the inhibition is how much of the control response was suppressed. By MIC is commonly meant the lowest concentration found to suppress growth. A word on the IC50: it is the concentration needed to halve the response being measured. Low readings indicate greater potency, high ones weaker potency.

Assay [1] concerns Escherichia coli. The experiment in a line: Inhibition of Escherichia coli M15 DXR at 100 uM.
Assay [2] relates to Escherichia coli. The experiment in a line: Antibacterial activity against Escherichia coli B/r after 24 hrs by NCCLS method. Format: functional. Put shortly:
(§1)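 MIC taken as the lowest agent concentration preventing visible bacterial growth after 24 h incubation at 37 °C.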

The test system of another assay is Micrococcus luteus. Description: Antibacterial activity against Micrococcus luteus WT after 24 hrs by NCCLS method. Type of assay: functional. Summed up: as §1
A further assay concerns Bacillus anthracis. Description: Antibacterial activity against Bacillus anthracis Sterne after 24 hrs by NCCLS method. Format: functional.
A further assay deals with Pseudomonas aeruginosa. The experiment in a line: Antibacterial activity against Pseudomonas aeruginosa H45006 after 24 hrs by NCCLS method. Format: functional. The conditions noted are these: H45006, 24 h. Put shortly:
as §1

Assay [3] in a line: Inhibition of Escherichia coli M15 DXR.
Assay [4] is described as follows: Cytotoxicity against human WI38 cells after 24 hrs by MTS assay. Type of assay: cell-based. The conditions noted are these: WI-38, 24 h.
The nature of assay [5]: Cytotoxicity against human BEAS2B cells after 24 hrs by MTS assay. Format: cell-based. As to conditions: BEAS-2B. Background: Tetrazolium dyes change colour on reduction, which living cells bring about.

Each structure is given as a SMILES string. Converted amounts (≈) assume the structure as drawn.

Turning to `[O-][n+]1cccc(-c2ccccc2)c1`, in the assay on Escherichia coli [1], the inhibition was 0%.

Turning to `O=C(Cc1ccccc1)NO`, the inhibition in the assay on Escherichia coli [1] is 26%.

Regarding `O=c1ccn(O)c(=O)n1Cc1ccccc1`, in the assay on Escherichia coli [1], the inhibition is 0%.

On to `Nc1cc(-c2ccccc2)ccc1O`, for which the inhibition with Escherichia coli [1] is 0%.

Turning to `O=P(O)(O)CCc1ccc(O)c(O)c1`, the MIC is greater than 1000 µM in the assay with Escherichia coli [2], greater than 1000 µM against Micrococcus luteus, 1000 µM (≈ 218 µg/mL) against Bacillus anthracis and 1000 µM (≈ 218 µg/mL) against Pseudomonas aeruginosa.

In the case of `Oc1ccc(Cc2ccccc2)cc1O`, the MIC was found to be 1000 µM (≈ 200 µg/mL) with Escherichia coli [2], 200 µM (≈ 40 µg/mL) with Micrococcus luteus, 200 µM (≈ 40 µg/mL) against Bacillus anthracis and 200 µM (≈ 40 µg/mL) against Pseudomonas aeruginosa. Also, 22.4 µM corresponded to half-maximal inhibition in assay [3] (IC50).

For the molecule `Oc1ccc(-c2ccccc2)cc1O`, the MIC came out at 500 µM (≈ 93.1 µg/mL) in the assay with Escherichia coli [2], 200 µM (≈ 37.2 µg/mL) against Micrococcus luteus, 200 µM (≈ 37.2 µg/mL) with Bacillus anthracis and 200 µM (≈ 37.2 µg/mL) with Pseudomonas aeruginosa.

As to `O=c1cc(Cc2ccccc2)occ1O`, the inhibition in the assay on Escherichia coli [1] is 0%.

Regarding `O=c1cc(Cc2ccccc2)[nH]cc1O`, the inhibition in the assay on Escherichia coli [1] was found to be 0%.

In turn, `Oc1cnc(Cc2ccccc2)nc1O` had an inhibition in the assay with Escherichia coli [1] of 30%.

`O=C(O)CCc1ccc(O)c(O)c1` showed an inhibition with Escherichia coli [1] of 26.2%.

Molecule `O=c1n(O)ccn1Cc1ccccc1` displayed an inhibition in the assay with Escherichia coli [1] of 19%.

Regarding `CC1(C)S[C@@H]2[C@H](NC(=O)[C@H](N)c3ccccc3)C(=O)N2[C@H]1C(=O)O` [AMPICILLIN], the MIC came out at 5 µM (≈ 1.75 µg/mL) in the assay with Escherichia coli [2], 1 µM (≈ 0.349 µg/mL) in the assay on Micrococcus luteus, 0.1 µM (≈ 0.0349 µg/mL) against Bacillus anthracis and 500 µM (≈ 175 µg/mL) against Pseudomonas aeruginosa.

As to `O=c1ccc(-c2ccccc2)cn1O` [1-HYDROXY-5-PHENYLPYRIDIN-2(1H)-ONE], the MIC with Escherichia coli [2] was determined as 100 µM (≈ 18.7 µg/mL); against Micrococcus luteus, 100 µM (≈ 18.7 µg/mL); with Bacillus anthracis it was 20 µM (≈ 3.74 µg/mL); against Pseudomonas aeruginosa, 50 µM (≈ 9.36 µg/mL). In addition, the half-inhibitory concentration (IC50) was 1.4 µM in assay [3], greater than 300 µM in assay [4] and greater than 300 µM in assay [5].

Take `O=CN(O)CCCP(=O)(O)O` [FOSMIDOMYCIN]: the minimum inhibitory concentration (MIC) is 10 µM (≈ 1.83 µg/mL) in the assay with Escherichia coli [2], greater than 1000 µM with Micrococcus luteus, 100 µM (≈ 18.3 µg/mL) with Bacillus anthracis and 20 µM (≈ 3.66 µg/mL) with Pseudomonas aeruginosa. The molecule further displayed a concentration for half-maximal inhibition (IC50) in assay [3] of 0.08 µM.

For `NC[C@H]1O[C@H](O[C@H]2[C@H](O)[C@@H](O[C@H]3O[C@H](CO)[C@@H](O)[C@H](N)[C@H]3O)[C@H](N)C[C@@H]2N)[C@H](O)[C@@H](O)[C@@H]1O` [KANAMYCIN], the MIC came to 10 µM (≈ 4.85 µg/mL) in the assay on Escherichia coli [2], 20 µM (≈ 9.69 µg/mL) with Micrococcus luteus, 5 µM (≈ 2.42 µg/mL) against Bacillus anthracis and 200 µM (≈ 96.9 µg/mL) in the assay with Pseudomonas aeruginosa.

For the molecule `Oc1ccc(-c2ccccc2)cn1`, it took 75 µM to reach half-maximal inhibition in assay [3] (IC50). That is a double-digit micromolar value.

With `O=C(O)c1cc(-c2ccccc2)ccc1O`, in the assay with Escherichia coli [1], the inhibition was found to be 0%.
